This is a sample that favours compounds with a hit; in the whole collection about 3.2% have one here.
Cneo AK release: Cryptococcus neoformans lysis via adenylate kinase release | 360,000 compounds, 0.2% hits | C. neoformans lysis, adenylate kinase release luminescence, 4 h; normalised: neutral wells 0, clomiphene wells 100 | lysis activity, % at 15 µM | AID 651654;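 active = mean lysis activity across replicates of at least 80%, whatever share of replicates individually reach that level; inactive = mean lysis activity below 80%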
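Material – log-phase Cryptococcus neoformans yeast cells · Input – 5 × 10^6 yeast cells/mL · Medium – fresh YPD growth medium · Doses – single compound concentration per well · Timing – static 4 h at 37 °C with compound, 1 h detection · Detection – adenylate kinase release luminescence · Read-out – signal increase indicating cell lysis · Control set – Clomiphene as positive lysis control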
rRNA inh HTS: selective bacterial rRNA inhibition in E. coli. E. coli WT GFP vs humanized-ribosome RFP mutants, fluorescence, 24 h; active compounds read low; DMSO median 0, no signal -100. GFP signal change (wild-type ribosome), % (concentration not given with the values). 350,000 compounds, 1.6% hits;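 active = significant combined selectivity score with lowered wild-type GFP, culture density cut under 30%, mutant RFP and density less affected; inactive = any of these conditions unmet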
PfHsp90 yeast 2: reduces growth (ATP signal) of yeast expressing P. falciparum Hsp90; S. cerevisiae expressing PfHsp90, BacTiter-Glo ATP, 48 h; yeast lacking PDR1 and PDR3 efflux regulators; inhibition, % at 9.4 µM; 310,000 compounds, 0.32% hits; AID 504621;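 active = every replicate shows inhibition above about 80%, whatever the replicate mean, limit read from the data; inconclusive = mean inhibition reaches the set limit but some replicate falls short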;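 also: 0% = DMSO neutral controls and 100% = 20 µM radicicol positive controls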
S100A4 inh HTS: inhibitors of human S100A4 binding to myosin IIA peptide. S100A4/TAMRA-MyoIIA peptide fluorescence polarization. inhibition, % at 10.7 µM. P26447. AID 652163. 360,000 compounds, 0.14% hits;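 active = mean inhibition of at least 70% across replicates, with every replicate also reaching that level; inconclusive = mean inhibition reaches 70% but some replicates fall short; inactive = mean inhibition below 70%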
Target sequence (P26447 whole entry, looked up): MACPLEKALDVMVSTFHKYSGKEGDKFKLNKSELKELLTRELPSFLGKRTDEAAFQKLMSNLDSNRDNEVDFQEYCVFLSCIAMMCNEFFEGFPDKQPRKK
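Test system: S100A4 monomer protein. Medium: HEPES buffer with Ca2+, pH 7.2. Reagent: fluorescent myosin IIA peptide, 5 nM. Compound dosing: single-point compound testing. Timing: 5 min between mix addition and reading. Benchmarks: DMSO neutral and TFP positive wells.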
DENV2 CPE rescue: inhibitors of DENV2 cytopathic effect; DENV2-infected cells, cytopathic effect rescue, plate reader; CPE inhibition, % at 9.99 µM; 350,000 compounds, 1.7% hits; in the data active = CPE inhibition above about 20%, passing the limit was not always enough; inconclusive = no clear call, values can overlap the other calls; tested in BHK-21 cells;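 also: 0% = median of neutral control wells and 100% = median of positive control wells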
AF4-AF9 inh: blocks AF4 peptide binding to human AF9; AlphaScreen, biotin-AF4 peptide binding to FLAG-AF9; 350,000 compounds, 0.47% hits; P42568; inhibition, % at 10 µM; AID 651704;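 active = every replicate reaching a set inhibition limit, whatever the replicate mean, cut at about 25% in these data; inconclusive = mean inhibition reaches that limit but some replicates miss it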;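 also: 0% = plate neutral control median and 100% = total signal loss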
Target sequence (P42568 whole entry, looked up): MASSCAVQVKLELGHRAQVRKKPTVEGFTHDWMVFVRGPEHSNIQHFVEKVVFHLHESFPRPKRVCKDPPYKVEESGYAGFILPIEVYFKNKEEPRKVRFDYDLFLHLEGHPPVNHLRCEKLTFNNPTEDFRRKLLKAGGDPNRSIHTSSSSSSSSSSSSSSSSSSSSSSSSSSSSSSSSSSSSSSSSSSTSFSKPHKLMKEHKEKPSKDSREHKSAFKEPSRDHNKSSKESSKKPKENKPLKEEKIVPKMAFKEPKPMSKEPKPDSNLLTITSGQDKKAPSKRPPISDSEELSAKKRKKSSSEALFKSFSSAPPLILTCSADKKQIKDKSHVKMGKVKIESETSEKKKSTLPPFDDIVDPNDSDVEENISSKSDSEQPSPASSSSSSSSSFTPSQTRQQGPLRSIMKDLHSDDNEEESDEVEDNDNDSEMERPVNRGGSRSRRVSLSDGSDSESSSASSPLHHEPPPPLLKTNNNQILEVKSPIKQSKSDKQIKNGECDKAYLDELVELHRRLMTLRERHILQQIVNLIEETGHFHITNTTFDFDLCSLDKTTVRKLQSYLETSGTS
* hit, by the source's call; ! = a repeat was not active.

What do the screens show for `CN(C)CC#Cc1ccc([C@@H]2[C@@H](CO)N3CCCCN(CC4CC4)C[C@@H]23)cc1`?
Cneo AK release: -0.6; rRNA inh HTS: 2.7; S100A4 inh HTS: -5.7; DENV2 CPE rescue: -1.3; AF4-AF9 inh: 25.8*

What do the screens show for `Cc1ccc(C(=O)N(Cc2ccc3c(c2)OCO3)Cc2nc3ccccc3c(=O)[nH]2)cc1`?
Cneo AK release: -2.2; rRNA inh HTS: 8.1; PfHsp90 yeast 2: 21.4; S100A4 inh HTS: -2.4; DENV2 CPE rescue: 2.6; AF4-AF9 inh: 5.8

Results for C[C@@H]1CN([C@H](C)CO)C(=O)c2cc(Br)cnc2O[C@@H]1CN(C)C(=O)c1ccccc1 ?
Cneo AK release: -0.3; rRNA inh HTS: 4.8; S100A4 inh HTS: 0.8; DENV2 CPE rescue: 65.1*!; AF4-AF9 inh: -1.2

What do the screens show for `C[C@H](CO)N1C[C@H](C)[C@H](CN(C)Cc2ccc3c(c2)OCO3)Oc2ccc(NC(=O)Nc3ccc4c(c3)OCO4)cc2CC1=O`?
Cneo AK release: -0.2; rRNA inh HTS: -3.6; S100A4 inh HTS: -4.4; DENV2 CPE rescue: 7.7; AF4-AF9 inh: 1.9

How did Cc1nn(-c2ccccc2)nc1C(=O)NNC(=O)c1cccc2ccccc12 do in these assays?
Cneo AK release: 1.6; rRNA inh HTS: -21.4*; PfHsp90 yeast 2: 11.7; S100A4 inh HTS: 0.0; DENV2 CPE rescue: -7.1; AF4-AF9 inh: -3.0

What do the screens show for `C/C(N)=C(/C#N)C(=O)CSc1nnc(Cc2ccccc2F)n1N`?
Cneo AK release: 5.4; rRNA inh HTS: 7.6; PfHsp90 yeast 2: -2.8; S100A4 inh HTS: -4.0; DENV2 CPE rescue: 54.4*; AF4-AF9 inh: -2.2

How did COc1cccc(NC(=O)N[C@@H]2C=C[C@@H](CC(=O)N3CCN(C)CC3)O[C@@H]2CO)c1 do in these assays?
rRNA inh HTS: 1.3; S100A4 inh HTS: 86.1*; DENV2 CPE rescue: -2.9; AF4-AF9 inh: -5.3

Results for CN1C(=O)c2cc(NC(=O)c3ccc4c(c3)OCO4)ccc2OC[C@H]2O[C@@H](CC(=O)O)CC[C@H]21 ?
Cneo AK release: 40.8; rRNA inh HTS: -1.8; S100A4 inh HTS: -1.5; DENV2 CPE rescue: 68.9*; AF4-AF9 inh: -1.2

Results for CCN(CC(=O)Nc1ccc(OC)cc1)C(=O)CSCc1c(C)noc1C ?
Cneo AK release: 1.9; rRNA inh HTS: 15.3; PfHsp90 yeast 2: -0.4; S100A4 inh HTS: -2.3; DENV2 CPE rescue: 73.9*; AF4-AF9 inh: -0.4

Results for CO[C@H]1CN(C)C(=O)c2cc(NC(=O)Cc3ccccc3)ccc2OC[C@@H](C)N(C(C)=O)C[C@H]1C ?
Cneo AK release: 0.0; rRNA inh HTS: -0.8; S100A4 inh HTS: -8.1; DENV2 CPE rescue: -2.2; AF4-AF9 inh: 0.7

What do the screens show for `COC(=O)[C@]1(CCS(=O)(=O)c2ccccc2)N=C(c2ccc(OCCCO)cc2)O[C@@H]1c1ccccc1CN=[N+]=[N-]`?
Cneo AK release: -14.9; S100A4 inh HTS: 6.2; DENV2 CPE rescue: 7.0; AF4-AF9 inh: 3.5

Results for COc1ccc(S(=O)(=O)Cc2ccc(C(=O)NC3CC3)o2)cc1 ?
Cneo AK release: 4.8; rRNA inh HTS: 8.1; PfHsp90 yeast 2: 19.4; S100A4 inh HTS: -8.8; DENV2 CPE rescue: 24.5*; AF4-AF9 inh: 0.4

Results for O=C(CNCc1ccc(Cl)cc1)Nc1ccc(C(=O)N2CCCCCC2)cc1 ?
Cneo AK release: 0.5; rRNA inh HTS: -29.7*; PfHsp90 yeast 2: 21.0; S100A4 inh HTS: -3.0; DENV2 CPE rescue: 14.2; AF4-AF9 inh: 3.0

What do the screens show for `O=C(Nc1cccc2ccccc12)OCc1ccccc1`?
Cneo AK release: -0.1; rRNA inh HTS: 9.3; S100A4 inh HTS: -3.9; DENV2 CPE rescue: inconclusive; AF4-AF9 inh: -7.8

What do the screens show for `O=C(C[C@@H]1C[C@@H]2c3cc(NC(=O)NC4CCCC4)ccc3O[C@@H]2[C@H](CO)O1)NCc1ccncc1`?
Cneo AK release: 10.6; rRNA inh HTS: 2.2; S100A4 inh HTS: -0.9; DENV2 CPE rescue: 4.8; AF4-AF9 inh: -4.5

Results for O=C(O)c1ccc(C2NCC(c3ccccc3Cl)c3c2[nH]c2ccccc32)cc1 (stereo not drawn) ?
rRNA inh HTS: -36.9*; S100A4 inh HTS: -1.6; DENV2 CPE rescue: 16.7; AF4-AF9 inh: 5.5

What do the screens show for `C/C=C/c1ccc([C@@H]2[C@@H](C#N)N(S(=O)(=O)c3cccc(F)c3)[C@@H]2CO)cc1`?
Cneo AK release: 108.5*; rRNA inh HTS: -1.8; S100A4 inh HTS: 4.1; DENV2 CPE rescue: -4.5; AF4-AF9 inh: 2.5

Results for O=C(Nc1ccc(C(=O)OC[C@@H]2CCCN3CCCC[C@H]23)cc1)c1cccc(Br)c1 ?
rRNA inh HTS: -44.0*; PfHsp90 yeast 2: 4.1; S100A4 inh HTS: -10.3; DENV2 CPE rescue: -1.4; AF4-AF9 inh: 14.0

How did COc1cccc(CN(C)C(=S)Nc2ccc(C)c(C)c2)c1 do in these assays?
rRNA inh HTS: -24.9*; S100A4 inh HTS: -27.5; DENV2 CPE rescue: -5.9; AF4-AF9 inh: -2.6

How did Cc1ccc(S(=O)(=O)N(C)C[C@H]2Oc3ccc(NC(=O)Cn4cnnn4)cc3CC(=O)N([C@@H](C)CO)C[C@H]2C)cc1 do in these assays?
Cneo AK release: -2.2; rRNA inh HTS: 1.8; S100A4 inh HTS: -35.9; DENV2 CPE rescue: -8.4; AF4-AF9 inh: 5.1

Results for COc1ccc(CCN2C(=O)c3ccccc3C2c2nnnn2Cc2ccccc2)cc1OC (stereo not drawn) ?
rRNA inh HTS: -20.7*; S100A4 inh HTS: -2.1; DENV2 CPE rescue: 2.8; AF4-AF9 inh: -1.0

How did C[C@H](CO)N1C[C@H](C)[C@@H](CN(C)CC2CC2)Oc2c(NC(=O)C3CCOCC3)cccc2C1=O do in these assays?
Cneo AK release: -54.2; rRNA inh HTS: 3.4; S100A4 inh HTS: -8.2; DENV2 CPE rescue: 5.8; AF4-AF9 inh: -4.0

Results for O=C(Cc1ccncc1)Nc1ccc2c(c1)[C@H]1C[C@@H](CC(=O)N3CCCCC3)O[C@H](CO)[C@H]1O2 ?
rRNA inh HTS: 2.9

How did COCC(=O)N1CCC2(CC1)CN(C(=O)NC1CCCC1)[C@@H](CO)c1c2c2ccc(OC)cc2n1C do in these assays?
rRNA inh HTS: 3.8; S100A4 inh HTS: 29.7; DENV2 CPE rescue: 19.5; AF4-AF9 inh: -1.6

Results for CCCNC(=O)C[C@@H]1CC[C@H]2[C@@H](COC[C@H](O)CN2C(=O)Nc2ccccc2OC)O1 ?
Cneo AK release: -0.4; rRNA inh HTS: 5.4; S100A4 inh HTS: 22.6; DENV2 CPE rescue: 9.2; AF4-AF9 inh: -1.1

How did COc1cc2[nH]c(=S)nc(NCc3ccccc3)c2cc1OC do in these assays?
Cneo AK release: 0.4; rRNA inh HTS: -15.9*; PfHsp90 yeast 2: -0.4; S100A4 inh HTS: -9.4; DENV2 CPE rescue: -5.7; AF4-AF9 inh: -0.1

Results for COc1cc(/C=C(\C#N)C(N)=O)ccc1OS(=O)(=O)c1ccc(C)cc1 ?
Cneo AK release: -1.1; rRNA inh HTS: -24.0*; PfHsp90 yeast 2: 13.0; S100A4 inh HTS: -0.5; DENV2 CPE rescue: 3.9; AF4-AF9 inh: 9.3

Results for COc1ccc(S(=O)(=O)Nc2ccc3c(c2)C(=O)N([C@@H](C)CO)C[C@@H](C)[C@@H](CN(C)C(=O)Nc2ccccc2)O3)cc1 ?
Cneo AK release: 0.6; rRNA inh HTS: -0.4; S100A4 inh HTS: -8.1; DENV2 CPE rescue: 7.4; AF4-AF9 inh: 0.7

Bioassay records from PubChem BioAssay.
